We go through 14 compounds from ChEMBL document CHEMBL4152210, “Design, synthesis, anti-lung cancer activity, and chemosensitization of tumor-selective MCACs based on ROS-mediated JNK pathway activation and NF-κB pathway inhibition” (Eur J Med Chem, 2018).

pIC50: −log10 of the molar value. A value given as a limit tells only on which side of the number the result lay.

By pIC50 is commonly meant −log10 of the IC50, conventionally taken in molar units. By inhibition is commonly meant the percentage by which the read-out fell short of the control.

One series has as its system NCI-H460. Description: Cytotoxicity against human H460 cells assessed as reduction in cell viability after 72 hrs by MTT assay. The series is classed as functional, cell-based. The conditions noted are these: NCI-H460, 72 h. Summed up:
(§1)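 Cells in RPMI 1640 with 10% heat-inactivated FBS and penicillin/streptomycin at 37 °C, 5% CO2. Seeded at 4000 per well, adhered overnight, then exposed to graded compound concentrations in triplicate wells for 72 h. MTT (5 mg/mL stock) added for 4 h, dissolved in DMSO, A490 read. IC50 is the concentration reducing viability by 50% versus untreated control.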
For orientation: Tetrazolium assays rely on reduction of a dye to a coloured formazan, in cell work by metabolically active cells.

Series [1] relates to A549. Description: Cytotoxicity against human A549 cells assessed as reduction in cell viability after 72 hrs by MTT assay. The conditions noted are these: A549, 72 h. The series is classed as functional, cell-based. Summed up: as §1
The subject of the next series is NCI-H1650. Description: Cytotoxicity against human NCI-H1650 cells assessed as reduction in cell viability after 72 hrs by MTT assay. The series is classed as functional, cell-based. The settings on record: NCI-H1650, 72 h. A digest of the protocol: as §1
The test system of the next series is NCI-H1975. Description: Cytotoxicity against human NCI-H1975 cells assessed as reduction in cell viability after 72 hrs by MTT assay. It is filed as functional, cell-based. The conditions noted are these: NCI-H1975, 72 h. A digest of the protocol: as §1
A further series has as its system L02. Description: Cytotoxicity against human HL7702 cells assessed as reduction in cell viability after 72 hrs by MTT assay. It is filed as cell-based. The conditions noted are these: L02, 72 h. A digest of the protocol:
as §1

A short description of series [2]: Selectivity index, ratio of IC50 for human HL7702 cells to IC50 for human H460 cells. It is filed as toxicity. A digest of the protocol: (§2)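 Selectivity index taken as the logarithm of the ratio of the HL7702 IC50 to the cancer-line IC50. […] Not calculated when an IC50 was lacking.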
A short description of series [3]: Selectivity index, ratio of IC50 for human HL7702 cells to IC50 for human A549 cells. It is filed as toxicity. A digest of the protocol: as §2
A short description of series [4]: Selectivity index, ratio of IC50 for human HL7702 cells to IC50 for human NCI-H1650 cells. It is filed as toxicity. Summed up:
as §2

Series [5] in a line: Selectivity index, ratio of IC50 for human HL7702 cells to IC50 for human NCI-H1975 cells. The series is classed as toxicity. Summed up: as §2
Series [6] has as its system A549. Description: Anticlonogenic activity against human A549 cells assessed as inhibition of clonogenic growth at 3 uM incubated for 2 days followed by replacement of growth media and measured after 8 days by crystal violet staining-based assay relative to control. The series is classed as functional. Summed up: (§3)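 A549 cells grown in 1640 medium with 10% heat-inactivated FBS at 37 °C, 5% CO2. Seeded at 1000 cells per well, then exposed to drug or left untreated. Medium, with or without drug, replaced after 2 days. 8 days later colonies fixed with 1% methanol and 1% formaldehyde, stained with 0.5% crystal violet and photographed. Percent inhibition expressed relative to control.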

The subject of series [7] is A549. Description: Anticlonogenic activity against human A549 cells assessed as inhibition of clonogenic growth at 9 uM incubated for 2 days followed by replacement of growth media and measured after 8 days by crystal violet staining-based assay relative to control. It is filed as functional. Summed up: as §3

For `COc1cc(/C=C2\CN(C(=O)c3ccccc3F)C/C(=C\c3cc(OC)c(OC)c(OC)c3)C2=O)cc(OC)c1OC`, the pIC50 in the series with NCI-H460 is 5.82; in the series with A549 [1], 6.15; in the series with NCI-H1650, 5.72; with NCI-H1975, 5.85; in the series with L02, 5.36. In addition, the “log(RatioIC50)” value in [2] came to 0.47; in series [3], 0.8; in series [4], 0.36; in series [5] it was 0.5.
With `CCN1C/C(=C\c2ccc(OC)c(OC)c2)C(=O)/C(=C/c2ccc(OC)c(OC)c2)C1`, the pIC50 with NCI-H460 is 5.44; in the series with A549 [1] it was 5.44; in the series with NCI-H1650, 4.92; with NCI-H1975, 5.07; in the series on L02 it was 5.01. Also, the “log(RatioIC50)” value is on record as 0.43 in series [2], 0.43 in [3], -0.09 in [4] and 0.06 in [5].
Take `COc1cc(/C=C/C(=O)CC(=O)/C=C/c2ccc(O)c(OC)c2)ccc1O` [CURCUMIN]: the pIC50 with NCI-H460 is 5.07; in the series with A549 [1], 5.17; in the series on NCI-H1975 it was 5.85; in the series on L02 it was 5.14. Besides, the “log(RatioIC50)” value is -0.07 in [2], 0.02 in [3], -0.45 in series [4] and 0.71 in series [5].
Take `O=C1/C(=C/c2ccccc2F)CNC/C1=C\c1ccccc1F`: the pIC50 with NCI-H460 is 5.92; in the series on A549 [1], 5.62; in the series with NCI-H1650, 5.77; in the series with NCI-H1975, 5.89; in the series on L02 it was 5.29. For the same compound, the “log(RatioIC50)” value in series [2] turned out to be 0.63; in series [3], 0.33; in series [4], 0.48; in series [5], 0.59.
Take `COc1cc(/C=C2\CN(C(=O)C(C)C)C/C(=C\c3cc(OC)c(OC)c(OC)c3)C2=O)cc(OC)c1OC`: the pIC50 in the series with NCI-H460 is 5.70; in the series on A549 [1] it was 6.10; in the series on NCI-H1650 it was 4.97; in the series with NCI-H1975 it was 5.72; in the series with L02 it was 4.91. The “log(RatioIC50)” value came out at 0.79 in series [2], 1.18 in series [3], 0.05 in [4] and 0.81 in [5].
On to `CCCN1C/C(=C\c2ccc(OC)c(OC)c2)C(=O)/C(=C/c2ccc(OC)c(OC)c2)C1`, for which the pIC50 was 5.39 in the series with NCI-H460; 5.38 in the series with A549 [1]; 4.80 in the series with NCI-H1650; 4.95 in the series on NCI-H1975; 4.68 in the series with L02. Further, the “log(RatioIC50)” value in series [2] is 0.71; in series [3] it was 0.7; in [4], 0.12; in series [5], 0.27.
For the compound `CCN1C/C(=C\c2cc(OC)c(OC)c(OC)c2)C(=O)/C(=C/c2cc(OC)c(OC)c(OC)c2)C1`, the pIC50 in the series on NCI-H460 is 5.31; with A549 [1], 5.38; with NCI-H1650, 5.09; in the series on NCI-H1975 it was 5.19; with L02 it was 4.89. For the same compound, the “log(RatioIC50)” value amounted to 0.42 in series [2], 0.48 in series [3], 0.19 in series [4] and 0.29 in series [5].
`COc1ccc(/C=C2\CNC/C(=C\c3ccc(OC)c(OC)c3)C2=O)cc1OC`: the pIC50 was 5.19 in the series on NCI-H460; 5.54 with A549 [1]; 4.78 in the series on NCI-H1650; 4.99 with NCI-H1975; 4.82 in the series with L02. In addition, the “log(RatioIC50)” value is 0.37 in series [2], 0.72 in [3], -0.04 in series [4] and 0.17 in [5].
Regarding `Cc1ccc2nc(NCCN)c3ncc(C)n3c2c1` [BMS-345541], the pIC50 in the series on NCI-H460 was 5.55; with A549 [1], 5.07; in the series with NCI-H1650, 5.03; in the series on NCI-H1975 it was 5.10; in the series on L02 it was 4.82. Besides, the “log(RatioIC50)” value in [2] is reported as 0.74; in series [3], 0.25; in series [4], 0.22; in series [5] it was 0.28.
With `CCC(=O)N1C/C(=C\c2cc(OC)c(OC)c(OC)c2)C(=O)/C(=C/c2cc(OC)c(OC)c(OC)c2)C1`, the pIC50 was 5.57 in the series with NCI-H460; 6.10 in the series with A549 [1]; 5.36 in the series on NCI-H1650; 5.77 in the series on NCI-H1975; 5.38 in the series on L02. In addition, the “log(RatioIC50)” value in series [2] is listed as 0.19; in series [3], 0.72; in series [4], -0.02; in [5], 0.39.
As for `O=c1[nH]cc(F)c(=O)[nH]1` [FLUOROURACIL], in the series on A549 [6], the inhibition at 3 µM was determined as 38%. Further, the inhibition at 9 µM in the series on A549 [7] amounted to 70%.
For `COc1ccc(/C=C2\CN(C)C/C(=C\c3ccc(OC)c(OC)c3)C2=O)cc1OC`, the pIC50 was 5.51 with NCI-H460; 5.89 in the series on A549 [1]; 5.05 in the series on NCI-H1650; 5.18 in the series with NCI-H1975; 4.74 in the series on L02. The “log(RatioIC50)” value stood at 0.77 in series [2], 1.15 in series [3], 0.31 in series [4] and 0.44 in series [5].
For `COc1cc(/C=C2\CN(C(=O)CCC(=O)O)C/C(=C\c3cc(OC)c(OC)c(OC)c3)C2=O)cc(OC)c1OC`, the pIC50 in the series with NCI-H460 was < 4.22; in the series on A549 [1] it was 4.75; with NCI-H1650, < 4.22; in the series on NCI-H1975, < 4.22; in the series with L02, < 4.22.
Take `COc1cc(/C=C2\CNC/C(=C\c3cc(OC)c(OC)c(OC)c3)C2=O)cc(OC)c1OC`: the pIC50 in the series with NCI-H460 was 5.82; in the series on A549 [1], 5.92; in the series with NCI-H1650, 5.38; with NCI-H1975 it was 5.40; in the series on L02, 5.12. Further, the “log(RatioIC50)” value in [2] stood at 0.7; in series [3], 0.8; in [4], 0.26; in series [5] it was 0.28.
